FN deposit inh – fibronectin deposition inhibition; AH1F fibroblasts, Alexa488-fibronectin deposition fluorescence, overnight; inhibition, % at 12.6 µM; 0.086% of 350,000 active; AID 743247;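 active means mean inhibition across replicates of 30% or more, regardless of how many single replicates reach that level; inconclusive means mean under 30% yet at least half of replicates reach 30%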
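Material: AH1F fibroblasts assembling fluorescent fibronectin matrix; amount: 10000 AH1F cells/well; medium: DMEM, 2% serum; reagent: Alexa488-fibronectin, 24 nM final in well; dosing: single compound dose, delivered by pin transfer; incubation: 1 h adhesion, overnight exposure; detection: fluorescence after three HBSS washes, excitation 485 nm, emission 525 nm; measure: fibronectin deposition inhibition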
ARNT TACC3 PPI – disruptors of human ARNT/TACC3 interaction. Q9Y6A5. AlphaScreen His-ARNT PAS-B/GST-TACC3 binding, luminescence; TACC3 fragment carries E629A point mutation. inhibition, % at 9.99 µM. 0.66% of 390,000 active. AID 623870;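 active means mean inhibition of replicates at least 50% and at least half of replicates each reaching 50%; inconclusive means half or more replicates reach 50% but mean below 50%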
XiGFP reactiv – X-chromosome reactivation activator. activation, % at 7.58 µM. 0.055% of 360,000 active. XiGFP mouse fibroblasts, % GFP-positive cells imaging, 3 d; cells co-treated with 5-aza-dC sensitizer; scaled so ellipticine positive control = 100%;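 active means mean normalized replicate activation at least 10% and every replicate at or above 10%; inconclusive means only one of the two criteria met; inactive means mean below 10% and not all replicates reach 10%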
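Assay system: SV40-immortalized XiGFP fibroblast cells, line 68-5-11; buffer or medium: DMEM plus 5-aza-dC sensitizer; compound: one concentration, pinned; timing: compounds 3 days, fix/stain 15 min at room temperature; benchmarks: positive control ellipticine, 6 µM final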
DENV2 CPE rescue – DENV2-induced cell death inhibition | CPE inhibition, % at 9.99 µM | AID 651640 | 1.7% of 350,000 active | DENV2-infected cells, cytopathic effect rescue, plate reader; in the data active means CPE inhibition above about 20%, passing the limit was not always enough; inconclusive means no clear call, values can overlap the other calls; tested in BHK-21 cells
FGF22 binding – FGF22 (human) thermal shift binding. Q9HCT0. activity (Tm shift, normalised), % at 9.99 µM. AID 651658. 1.5% of 340,000 active. recombinant FGF22 thermal shift, SYPRO orange fluorescence; percent of sucrose octasulfate shift, DMSO zero;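 active means mean Tm shift, scaled 0 neutral to 100 positive control, at about 1.3% or above, every replicate too, limit read from the data; inconclusive means no clear call, values can overlap the other calls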
Target sequence (Q9HCT0 whole entry, looked up): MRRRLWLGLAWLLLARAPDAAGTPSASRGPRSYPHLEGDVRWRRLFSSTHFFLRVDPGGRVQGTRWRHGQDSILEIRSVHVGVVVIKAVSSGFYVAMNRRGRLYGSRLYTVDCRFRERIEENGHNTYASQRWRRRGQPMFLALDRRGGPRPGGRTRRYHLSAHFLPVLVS
SIRT5 block – blocks human SIRT5 desuccinylation of peptide; inhibition, % at 15 µM; Q9NXA8; Purified SirT5, succinyl-peptide AMC, trypsin-coupled fluorescence; 1.1% of 330,000 active; in the data active means inhibition above about 15%; inconclusive means no clear call, values can overlap the other calls
Target sequence (Q9NXA8 whole entry, looked up): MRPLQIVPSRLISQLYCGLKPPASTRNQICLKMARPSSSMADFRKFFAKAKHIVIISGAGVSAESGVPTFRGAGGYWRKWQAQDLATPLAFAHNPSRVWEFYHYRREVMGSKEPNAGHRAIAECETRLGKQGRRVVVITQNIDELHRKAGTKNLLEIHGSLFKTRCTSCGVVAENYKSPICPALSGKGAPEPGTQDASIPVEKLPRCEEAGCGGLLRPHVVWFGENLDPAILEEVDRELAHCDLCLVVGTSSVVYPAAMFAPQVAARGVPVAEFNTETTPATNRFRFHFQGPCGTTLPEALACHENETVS
Of the large screens only hits and unclear results are named; the others gave an inactive call; ! = not confirmed by another sample. A selection: hits, their analogues and other compounds. The true share with any hit is near 3.8%.

CCCNC(=O)C[C@H]1CC[C@H]2[C@H](COc3ccc(NC(=O)Cc4ccccc4)cc3C(=O)N2C)O1	none
Cc1ccc(-c2nc(C)c(C(=O)O)s2)cc1	FGF22 binding 43
Cc1noc(C)c1S(=O)(=O)Nc1ccc2c(c1)C(=O)N([C@@H](C)CO)C[C@H](C)[C@H](CN(C)Cc1ccc(C(=O)O)cc1)OCCCC[C@@H](C)O2	DENV2 CPE rescue 50
Cc1c(NS(=O)(=O)c2ccc(N=NN(C)C)cc2)c(=O)n(-c2ccccc2)n1C	SIRT5 block 17.7
COCCCNc1ncnc2c1sc1nc(-c3ccco3)c3c(c12)CC(C)(C)OC3	SIRT5 block 19
CO[C@@H]1CN(C)C(=O)c2cc(NC(=O)c3cc(C)on3)ccc2OC[C@H](C)N(C(=O)C2CC2)C[C@H]1C	DENV2 CPE rescue 21
COc1ccc2[nH]cc(CCNC(=O)Cn3cc(C)c(=O)[nH]c3=O)c2c1	FGF22 binding 43 (no result: SIRT5 block)
C[C@@H]1CN([C@@H](C)CO)C(=O)Cc2cc(NC(=O)NC3CCCCC3)ccc2O[C@@H]1CN(C)C(=O)Nc1cccc2ccccc12	none (no result: FN deposit inh)
COc1ccc(S(=O)(=O)Nc2ccc3c(c2)C(=O)N([C@H](C)CO)C[C@@H](C)[C@@H](CN(C)C(=O)Nc2c(C)noc2C)O3)cc1	none (no result: FN deposit inh)
Cc1ccc2c(c1)C1CN(C)CCC1N2S(=O)(=O)c1cccc(C(F)(F)F)c1 (configuration not stated)	none
CCCNC(=O)N(C)C[C@@H]1Oc2ncc(-c3ccc(C(=O)N(C)C)cc3)cc2C(=O)N([C@H](C)CO)C[C@@H]1C	none (no result: FN deposit inh)
C[C@@H]1CCCCO[C@@H](CN(C)S(=O)(=O)c2ccccc2)[C@H](C)CN([C@H](C)CO)C(=O)c2cc(NC(=O)NC3CCCCC3)ccc2O1	none
Cc1cc(-c2nn(-c3ccccc3F)cc2CN2CCCC(CO)C2)c(C)s1 (configuration not stated)	FGF22 binding 43
O=C(C[C@@H]1C[C@H]2c3cc(NC(=O)Nc4ccccc4)ccc3O[C@H]2[C@@H](CO)O1)NCc1ccncc1	none
O=C(C1=C[C@@H](c2ccccc2)C[C@@H](OCCCCO)O1)N1CCN(Cc2ccc3c(c2)OCO3)CC1	DENV2 CPE rescue 21!
COc1ccc(CN(C)C[C@H]2OCCCC[C@H](C)Oc3ccc(NS(=O)(=O)c4ccc(Cl)cc4)cc3C(=O)N([C@@H](C)CO)C[C@@H]2C)cc1	DENV2 CPE rescue 30
O=C1CN(S(=O)(=O)Cc2ccccc2)C[C@H]2[C@H](c3ccc(C#Cc4cccc(F)c4)cc3)[C@@H](CO)N12	none (no result: FN deposit inh, ARNT TACC3 PPI, FGF22 binding)
CNC(=O)C[C@@H]1CC[C@@H]2[C@@H](COc3ccc(NC(=O)Nc4ccc(F)cc4)cc3C(=O)N2C)O1	none
CCn1nc(C)c(CCC(=O)O)c1C	FGF22 binding 42.9
O=C(Nc1ccc(Br)cc1F)c1ccc2c(c1)OCCO2	none (no result: ARNT TACC3 PPI)
O=[N+]([O-])c1cc(Cl)ccc1N1CCN(c2cccc(C(F)(F)F)c2)CC1	none (no result: DENV2 CPE rescue, FGF22 binding, SIRT5 block)
CCCNC(=O)N[C@@H]1CC[C@@H](CCn2cc(-c3cccc(F)c3)nn2)O[C@@H]1CO	none
O=S1(=O)OCCC(c2ccccc2)N1Cc1ccccc1 (configuration not stated)	none (no result: SIRT5 block)
C[C@@H]1CN([C@@H](C)CO)C(=O)c2cc(NS(=O)(=O)c3ccccc3)ccc2O[C@@H](C)CCCCO[C@@H]1CN(C)Cc1ccc(C(F)(F)F)cc1	SIRT5 block 20 (no result: FGF22 binding)
COc1cccc(OCC(=O)N(C)Cc2nc(-c3cccc(C)c3)no2)c1	none (no result: SIRT5 block)
CC(C)Cc1ccc(-c2cc3nc(NCCc4ccc(S(N)(=O)=O)cc4)ccn3n2)cc1	SIRT5 block 20 (no result: ARNT TACC3 PPI)
C/C=C/c1ccc([C@@H]2[C@H](CO)N(CC3CCCC3)C23CN(S(=O)(=O)CC)C3)cc1	none (no result: ARNT TACC3 PPI)
COc1ccc(/C=C2/C(=O)N(c3cccc(F)c3)N=C2C)c(OC)c1	DENV2 CPE rescue 37
COc1ccc(C2=NCCn3c2c2ccc(C(F)(F)F)cc2[n+]3[O-])cc1	none (no result: SIRT5 block)
Cc1ccc(S(=O)(=O)NNC(=O)C(=O)NNc2ccccn2)cc1	ARNT TACC3 PPI 63 (no result: FN deposit inh, XiGFP reactiv, DENV2 CPE rescue, FGF22 binding, SIRT5 block)
COc1ccc(CN(C)C[C@@H]2OCCCC[C@@H](C)Oc3ccc(NS(=O)(=O)c4ccc(Cl)cc4)cc3C(=O)N([C@@H](C)CO)C[C@H]2C)cc1	DENV2 CPE rescue 34
CC(C)NC(=O)Nc1ccc2c(c1)CC(=O)N([C@H](C)CO)C[C@H](C)[C@H](CN(C)Cc1ccc(-c3ccccc3)cc1)O2	DENV2 CPE rescue 28.0 (no result: FN deposit inh)
O=C(C[C@@H]1CC[C@H](NS(=O)(=O)c2ccc(F)cc2)[C@H](CO)O1)NCCN1CCCCC1	none (no result: FN deposit inh, ARNT TACC3 PPI, DENV2 CPE rescue, FGF22 binding, SIRT5 block)
O=c1cccc2n1Cc1cc3ccccc3nc1-2	FGF22 binding 43.7 (no result: DENV2 CPE rescue)
Cc1noc(C)c1NC(=O)Nc1ccc2c(c1)CC(=O)N([C@@H](C)CO)C[C@H](C)[C@H](CN(C)S(=O)(=O)c1ccccc1)O2	none (no result: FN deposit inh, ARNT TACC3 PPI)
C[C@H]1CCCCO[C@H](CN(C)C(=O)NC2CCCCC2)[C@@H](C)CN([C@@H](C)CO)C(=O)c2cc(NC(=O)Nc3ccc(F)cc3)ccc2O1	DENV2 CPE rescue 32 (no result: ARNT TACC3 PPI, SIRT5 block)
COC(=O)C[C@H]1C[C@@H]2c3cc(N(C)C)ccc3O[C@@H]2[C@@H](CO)O1	ARNT TACC3 PPI 45
COc1ccc(-c2ccc([C@H]3[C@@H](CO)N4CCCCN(S(=O)(=O)c5cccs5)C[C@@H]34)cc2)cc1	DENV2 CPE rescue 22 (no result: FN deposit inh)
C[C@H](CO)N1C[C@H](C)[C@@H](CN(C)Cc2ccc(Cl)c(Cl)c2)OCCCC[C@H](C)Oc2ccc(N(C)C)cc2C1=O	DENV2 CPE rescue 30 (no result: FN deposit inh, ARNT TACC3 PPI)
CC1CCN(CC(=O)Nc2cc(C(F)(F)F)ccc2Cl)CC1	DENV2 CPE rescue inconclusive
CO[C@@H]1CN(C)C(=O)c2cc(NS(C)(=O)=O)ccc2OC[C@H](C)N(Cc2cccnc2)C[C@H]1C	none (no result: ARNT TACC3 PPI, DENV2 CPE rescue, FGF22 binding, SIRT5 block)
CCCCCOC(=O)CCN1C(=O)/C(=C2\SC(=S)N(CCC(=O)OCCCCC)C2=O)SC1=S	none
CCOC(=O)c1ccc(S(=O)(=O)NNS(=O)(=O)c2ccc(C)cc2)cc1	none
O=C(Nc1ccccc1F)N[C@H]1CC[C@@H](CCNS(=O)(=O)c2ccc(Cl)cc2)O[C@H]1CO	none (no result: FN deposit inh)
O=C(O)C1C2CCC1C(O)C2 (configuration not stated)	FGF22 binding 43 (no result: ARNT TACC3 PPI, SIRT5 block)
CN(C)/C=C(/C(=O)c1ccc(Cl)c(Cl)c1)S(C)(=O)=O	FGF22 binding 44
COCC#Cc1cnc2c(c1)C(=O)N([C@@H](C)CO)C[C@@H](C)[C@H](CN(C)C(=O)c1cccnc1)O2	SIRT5 block 16
COc1ccccc1NC(=S)NN=C(C)c1ccccn1	ARNT TACC3 PPI 64.8
COc1ccccc1-c1ccc2n(c1=O)C[C@H]1[C@H](CO)[C@@H](C(=O)N[C@H](C)c3ccccc3)[C@@H]2N1C	DENV2 CPE rescue 74 (no result: FN deposit inh)
COCC(=O)Nc1ccc2c(c1)C(=O)N(C)[C@@H]1CC[C@@H](CC(=O)NCc3ccccc3Cl)O[C@H]1CO2	FN deposit inh 37.9 (no result: SIRT5 block)
O=C(Nc1ccncc1)Nc1cccc(C(F)(F)F)c1	none
S=c1[nH]nc(-c2ccccn2)n1/N=C/c1cccc(Cl)c1	ARNT TACC3 PPI 61
CCC(=O)N1CC[C@@H]2[C@@H](CO)Nc3ccc(-c4ccc(OC)cc4)cc3[C@@H]21	DENV2 CPE rescue 130.7 (no result: SIRT5 block)

High-throughput results deposited in PubChem by Broad Institute.
